In ChEMBL document CHEMBL5625186, “Synthesis, cytotoxicity, antioxidant activity and molecular modeling of new NSAIDs-EBS derivatives” (Eur J Med Chem, 2023):
Active and inactive are the calls of the source. The rule behind the calls is not given here.

How the values were obtained:
[1] = system: BGC-823; assay: Cytotoxicity against human BGC-823 cells measured after 24 to 72 hrs by MTT assay; assay type: functional, cell-based
In short: (§1)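 Cells were grown in RPMI 1640 with 10% FBS and penicillin/streptomycin at 37 °C, 5% CO2. They were seeded at 1×10^4 cells/well and allowed to attach for 24 h. Compounds at various concentrations were then applied for 24, 48 or 72 h (DMSO below 1.25%). MTT (5.0 mg/mL) was added 3 h before the end, formazan was dissolved in DMSO and OD was read at 570 nm. Doxorubicin served as reference. Data are mean ± SD, n=3.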

[2] = system: SW480; assay: Cytotoxicity against human SW480 cells measured after 24 to 72 hrs by MTT assay; assay type: functional, cell-based; in short: as §1
[3] = system: MCF7; assay: Cytotoxicity against human MCF7 cells measured after 24 to 72 hrs by MTT assay; assay type: functional, cell-based; in short: as §1
[4] = system: HeLa; assay: Cytotoxicity against human HeLa cells measured after 24 to 72 hrs by MTT assay; assay type: functional, cell-based; in short: as §1
[5] = system: A549; assay: Cytotoxicity against human A549 cells measured after 24 to 72 hrs by MTT assay; assay type: functional, cell-based; in short: as §1
[6] = Antioxidant activity assessed as DPPH radical scavenging activity incubated for 30 mins under dark condition relative to control; assay type: functional; set-up: concentration or dose not given beside the values
In short: (§2)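 Compounds at a range of concentrations were mixed with DPPH solution and kept 30 min in the dark. Absorbance was read at 517 nm. % activity = [(control A − sample A)/control A] × 100. Vitamin C and ebselen served as positive controls and DMSO as the negative control. Fold is expressed relative to vitamin C (set as 1). Values are mean ± SD of three independent experiments.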

[7] = system: DNA; assay: Induction of bleomycin-dependent DNA (unknown origin) damage assessed as absorbance at 0.1 mg/ml measured after 1 hr; assay type: nucleic-acid assay
In short: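 The bleomycin-iron/DNA mixture was incubated at 37 °C for 1 h and stopped with 0.1 M EDTA. Colour was developed with 1% TBA plus 25% HCl at 80 °C for 30 min. After ice cooling, DNA damage was read as the increase in absorbance at 532 nm. L-ascorbic acid served as the positive control.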

[8] = Antioxidant activity assessed as glutathione peroxidase-like activity at 41 mM measured over 3 mins; assay type: functional
In short: (§3)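 GPx-like rate measured from GSH/glutathione reductase/NADPH coupling in 50 mM phosphate buffer with 0.1% Triton X-100. The compound was added from a 41 mM solution, and the reaction was started with H2O2 (0.8 mM). A340 was followed for 3 min and expressed as ΔA/min. Values were corrected for the H2O2 + GSH background, and for the compound's own absorbance if coloured. Ebselen (41 mM) served as reference.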

[9] = target: T1, Thioredoxin reductase 1, cytoplasmic (Rattus norvegicus, UniProt O89049); assay: Inhibition of rat TrxR1 using DTNB as substrate preincubated for 15 mins followed by substrate addition and measured for 20 mins by colorimetric method
T1 sequence (O89049 whole entry): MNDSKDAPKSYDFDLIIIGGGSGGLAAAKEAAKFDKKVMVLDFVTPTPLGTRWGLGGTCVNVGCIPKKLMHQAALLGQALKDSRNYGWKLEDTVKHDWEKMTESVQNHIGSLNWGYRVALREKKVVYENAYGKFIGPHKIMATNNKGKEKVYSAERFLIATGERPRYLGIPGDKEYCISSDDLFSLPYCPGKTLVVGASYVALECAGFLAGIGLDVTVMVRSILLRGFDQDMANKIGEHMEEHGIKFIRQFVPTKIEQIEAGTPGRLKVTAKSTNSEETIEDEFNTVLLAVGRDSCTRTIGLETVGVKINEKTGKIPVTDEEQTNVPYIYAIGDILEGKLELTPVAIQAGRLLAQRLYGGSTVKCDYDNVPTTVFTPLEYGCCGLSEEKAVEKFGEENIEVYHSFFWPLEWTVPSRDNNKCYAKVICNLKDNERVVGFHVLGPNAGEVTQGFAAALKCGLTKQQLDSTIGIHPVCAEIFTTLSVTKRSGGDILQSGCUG
In short: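 Rat TrxR1 (5 nM) was used in 100 mM potassium phosphate pH 7.0 with 1 mM EDTA, 0.1 mg/ml BSA and 0.2 mM NADPH. […] DTNB was then added and the A412 increase was monitored for 20 min.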

[10] = Potency index, ratio of test compound to vitamin C antioxidant activity assessed as DPPH radical scavenging activity incubated for 30 mins under dark condition; assay type: functional; in short: as §2
[11] = Antioxidant activity assessed as glutathione peroxidase-like activity at 41 mM measured over 3 mins relative to ebselen glutathione peroxidase-like activity; assay type: functional; in short: as §3

Structure (SMILES)	EC50 [9]	IC50 [1]	IC50 [2]	IC50 [3]	IC50 [4]	IC50 [5]	inhibition [6]	Activity [7]	Activity [8]	Ratio [10]	fold change (FC) [11]
O=C1O[C@H]([C@@H](O)CO)C(O)=C1O	–	–	–	–	–	–	97.2%	292	–	–	–
COc1cccc2c1C(=O)c1c(O)c3c(c(O)c1C2=O)C[C@@](O)(C(=O)CO)C[C@@H]3O[C@H]1C[C@H](N)[C@H](O)[C@H](C)O1 [DOXORUBICIN]	–	9.8 µM	12.4 µM	12.8 µM	11.5 µM	9.4 µM	–	–	–	–	–
O=C(NCCn1[se]c2ccccc2c1=O)c1ccccc1Nc1cccc(C(F)(F)F)c1	24.8 µM	11.4 µM	9.4 µM	12.6 µM	15.2 µM	12.2 µM	41.7%	77.7	Active	0.4	–
Cc1cccc(Nc2ccccc2C(=O)NCCn2[se]c3ccccc3c2=O)c1C	26.6 µM	6.5 µM	7.2 µM	5.3 µM	8.8 µM	5.2 µM	37.4%	72.4	Active	0.4	–
COc1ccc2cc([C@H](C)C(=O)O)ccc2c1 [NAPROXEN]	–	> 50 µM	> 50 µM	> 50 µM	> 50 µM	> 50 µM	–	–	–	–	–
CC(=O)Oc1ccccc1C(=O)NCCn1[se]c2ccccc2c1=O	21.4 µM	11.4 µM	14.2 µM	14.5 µM	12.7 µM	10.6 µM	41.4%	91.4	Active	0.4	–
CC(C(=O)NCCn1[se]c2ccccc2c1=O)c1ccc(-c2ccccc2)c(F)c1 (centres undefined)	28.5 µM	9.5 µM	11.3 µM	14.9 µM	10.4 µM	13.6 µM	42.5%	85.7	Active	0.4	–
COc1ccc2c(c1)c(CC(=O)NCCn1[se]c3ccccc3c1=O)c(C)n2C(=O)c1ccc(Cl)cc1	24.5 µM	17.4 µM	14.3 µM	10.3 µM	13.6 µM	11.2 µM	27.3%	92.4	Active	0.3	–
CC(C)Cc1ccc(C(C)C(=O)O)cc1 (centres undefined) [IBUPROFEN]	–	> 50 µM	> 50 µM	> 50 µM	> 50 µM	> 50 µM	–	–	–	–	–
CC(C(=O)NCCn1[se]c2ccccc2c1=O)c1cccc(C(=O)c2ccccc2)c1 (centres undefined)	23.6 µM	13.6 µM	14.6 µM	10.3 µM	11.3 µM	15.6 µM	33.3%	87.6	Active	0.3	–
COc1ccc2cc(C(C)C(=O)NCCn3[se]c4ccccc4c3=O)ccc2c1 (centres undefined)	28.4 µM	13.5 µM	15.7 µM	16.5 µM	8.8 µM	14.7 µM	28.6%	123	Active	0.3	–
O=c1c2ccccc2[se]n1-c1ccccc1 [EBSELEN]	–	> 50 µM	> 50 µM	> 50 µM	> 50 µM	> 50 µM	–	–	–	–	–
CC(=O)Oc1ccccc1C(=O)O [ASPIRIN]	–	> 50 µM	> 50 µM	> 50 µM	> 50 µM	> 50 µM	–	–	–	–	–
CC1=C(CC(=O)NCCn2[se]c3ccccc3c2=O)c2cc(F)ccc2/C1=C\c1ccc([S+](C)[O-])cc1 (centres undefined)	27 µM	16.6 µM	10.4 µM	14.4 µM	11.3 µM	13.3 µM	29%	68.4	Active	0.3	–

Continued, in another order:

EC50 [9]	Structure (SMILES)	IC50 [1]	IC50 [2]	IC50 [3]	IC50 [4]	IC50 [5]	inhibition [6]	Activity [7]	Activity [8]	Ratio [10]	fold change (FC) [11]
17.2 µM	CC(C)Cc1ccc(C(C)C(=O)NCc2ccc(-n3[se]c4ccccc4c3=O)cc2)cc1 (centres undefined)	7.5 µM	10.4 µM	12.4 µM	9.3 µM	8.1 µM	42.6%	106	Active	0.4	–
14.6 µM	COc1ccc2cc(C(C)C(=O)NCc3ccc(-n4[se]c5ccccc5c4=O)cc3)ccc2c1 (centres undefined)	13.5 µM	7.4 µM	13.8 µM	9.7 µM	11.4 µM	68.6%	82.8	Active	0.7	–
14.3 µM	Cc1cccc(Nc2ccccc2C(=O)NCc2ccc(-n3[se]c4ccccc4c3=O)cc2)c1C	3.4 µM	4.5 µM	4.2 µM	3.8 µM	3.6 µM	54.3%	72.4	Active	0.5	–
8.8 µM	CC(=O)Oc1ccccc1C(=O)NCc1ccc(-n2[se]c3ccccc3c2=O)cc1	2.4 µM	2.8 µM	1.5 µM	1.7 µM	2.1 µM	57.3%	108	Active	0.5	< 3
19.6 µM	CC(C(=O)NCc1ccc(-n2[se]c3ccccc3c2=O)cc1)c1cccc(C(=O)c2ccccc2)c1 (centres undefined)	11.2 µM	12.5 µM	8.4 µM	9.2 µM	13.2 µM	31.3%	85.3	–	0.3	–
11.2 µM	CC(C(=O)NCc1ccc(-n2[se]c3ccccc3c2=O)cc1)c1ccc(-c2ccccc2)c(F)c1 (centres undefined)	6.5 µM	8.3 µM	11.3 µM	9.5 µM	12.3 µM	58.2%	57.3	Active	0.6	–
11.5 µM	O=C(NCc1ccc(-n2[se]c3ccccc3c2=O)cc1)c1ccccc1Nc1cccc(C(F)(F)F)c1	8.4 µM	13.7 µM	14.2 µM	7.5 µM	12.7 µM	51.5%	56.1	–	0.5	–
15.7 µM	COc1ccc2c(c1)c(CC(=O)NCc1ccc(-n3[se]c4ccccc4c3=O)cc1)c(C)n2C(=O)c1ccc(Cl)cc1	9.2 µM	7.5 µM	11.3 µM	14.3 µM	10.3 µM	78.7%	101	Active	0.8	–
10.4 µM	CC1=C(CC(=O)NCc2ccc(-n3[se]c4ccccc4c3=O)cc2)c2cc(F)ccc2/C1=C\c1ccc([S+](C)[O-])cc1 (centres undefined)	9.5 µM	9.8 µM	7.4 µM	8.4 µM	8.3 µM	42.9%	72.4	–	0.4	–
17.1 µM	CCC1(CC)OCCc2c1[nH]c1c(CC(=O)NCc3ccc(-n4[se]c5ccccc5c4=O)cc3)cccc21	9.8 µM	12.3 µM	8.8 µM	12.6 µM	9.8 µM	52.1%	97.4	–	0.5	–
23.5 µM	C=C(C(=O)NCCn1[se]c2ccccc2c1=O)c1ccc(CC(C)C)cc1	12.5 µM	11.4 µM	15.7 µM	10.6 µM	9.4 µM	33.5%	68.4	Active	0.3	–
